The target in assay [1] is Bcl-xL/Bcl-2-like protein 11 (Homo sapiens, UniProt Q07817). The experiment in a line: Inhibition of Bcl-xL/Bim (unknown origin) by ELISA. Type of assay: protein assay. Background: In an ELISA, binding on a coated surface is turned into a signal by an enzyme label.
For assay [2], the system named is MDA-MB-468. Kind of assay: Reduction in Mcl1 level in human MDA-MB-468 cells at 10 uM. In kind it is functional, cell-based. In a few lines:
(§1)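 Human MDA-MB-468 breast cancer cells were exposed to the derivatives at 3 μM, and some at up to 10 μM. Cells were then processed for western blotting. Read-outs were Mcl-1 protein level and caspase 3 cleavage, used as the apoptosis marker.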

Assay [3] deals with MDA-MB-468. Kind of assay: Induction of apoptosis in human MDA-MB-468 cells assessed as caspase 3 activity at 10 uM for 16 hrs. In kind it is functional, cell-based. The procedure, abridged:
as §1

Assay [4] deals with Induced myeloid leukemia cell differentiation protein Mcl-1/Bcl-2-like protein 11 (Homo sapiens, UniProt Q07820). The experiment in a line: Inhibition of Mcl1/Bim (unknown origin) by ELISA. In kind it is protein assay.
Assay [5] relates to MDA-MB-468. Kind of assay: Induction of apoptosis in human MDA-MB-468 cells assessed as caspase 3 activity at 3 uM for 16 hrs.
In assay [6] the test system is MDA-MB-468. Kind of assay: Reduction in Mcl1 level in human MDA-MB-468 cells at 3 uM. In kind it is functional, cell-based. The procedure, abridged: as §1

Our source for the IC50 and Activity values is ChEMBL document CHEMBL3393015, “Design, synthesis and evaluation of marinopyrrole derivatives as selective inhibitors of Mcl-1 binding to pro-apoptotic Bim and dual Mcl-1/Bcl-xL inhibitors” (Eur J Med Chem, 2015).

Structures are written as SMILES. Active and inactive are the calls of the source. The calls are words filed in the database; no cut-off is given here. Where only a bound is given, the exact number is not on record here.

Induced myeloid leukemia cell differentiation protein Mcl-1/Bcl-2-like protein 11, sequence (Q07820 whole entry): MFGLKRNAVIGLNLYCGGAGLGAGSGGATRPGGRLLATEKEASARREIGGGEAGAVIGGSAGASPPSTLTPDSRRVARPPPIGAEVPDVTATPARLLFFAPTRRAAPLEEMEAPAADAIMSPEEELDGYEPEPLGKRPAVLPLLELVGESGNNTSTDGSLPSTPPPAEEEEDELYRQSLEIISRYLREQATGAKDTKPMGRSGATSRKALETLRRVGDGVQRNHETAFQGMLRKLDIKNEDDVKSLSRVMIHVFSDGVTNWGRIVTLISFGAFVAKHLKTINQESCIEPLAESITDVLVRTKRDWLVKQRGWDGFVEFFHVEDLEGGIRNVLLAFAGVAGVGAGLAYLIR
Induced myeloid leukemia cell differentiation protein Mcl-1/Bcl-2-like protein 11, sequence (O43521 whole entry, further chain): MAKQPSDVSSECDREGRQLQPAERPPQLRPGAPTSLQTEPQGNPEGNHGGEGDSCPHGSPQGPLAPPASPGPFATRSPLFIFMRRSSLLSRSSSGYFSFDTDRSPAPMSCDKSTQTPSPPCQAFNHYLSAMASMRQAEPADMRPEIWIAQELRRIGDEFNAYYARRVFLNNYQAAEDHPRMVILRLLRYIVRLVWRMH
Bcl-xL/Bcl-2-like protein 11, sequence (Q07817 whole entry): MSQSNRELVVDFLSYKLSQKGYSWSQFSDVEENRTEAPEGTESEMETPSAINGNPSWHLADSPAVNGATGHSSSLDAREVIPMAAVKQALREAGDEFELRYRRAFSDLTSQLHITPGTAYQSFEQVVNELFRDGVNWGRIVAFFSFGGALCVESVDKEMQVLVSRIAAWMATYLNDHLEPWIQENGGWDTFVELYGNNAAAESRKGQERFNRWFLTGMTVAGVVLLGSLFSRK
Bcl-xL/Bcl-2-like protein 11, sequence (O43521 whole entry, further chain): as the sequence (O43521 whole entry, further chain) above

In general, IC50 refers to the concentration needed to halve the response being measured. Low values mean higher potency, high ones lower potency. `O=C(O)Cn1cc(-c2cc(O)c(C(=O)c3[nH]c(Cl)c(Cl)c3-n3c(C(=O)c4cc(Cl)c(-c5cn(CC(=O)O)nn5)cc4O)cc(Cl)c3Cl)cc2Cl)nn1` had an IC50 in assay [1] above 50 µM. Further, the result in the assay with MDA-MB-468 [2] and in the assay with MDA-MB-468 [3] was inactive.
As to `COc1ccccc1C(=O)c1c(-n2c(C(=O)c3ccccc3OC)cc(Cl)c2Cl)c(Cl)c(Cl)n1C`, the figures for the IC50 in assay [4] and in assay [1] were 15.5 µM and 64.9 µM, respectively.
On to `O=C(c1ccccc1O)c1[nH]c(Cl)c(Cl)c1-n1c(C(=O)c2ccc(F)cc2O)cc(Cl)c1Cl`, for which the figures for the IC50 in assay [4] and in assay [1] were 9.6 µM and 21.3 µM, respectively. In addition, the outcome with MDA-MB-468 [2] and in the assay with MDA-MB-468 [5] was Active.
Take `CCc1ccc(C(=O)c2[nH]c(Cl)c(Cl)c2-n2c(C(=O)c3ccc(CC)cc3O)cc(Cl)c2Cl)c(O)c1`: the result in the assay on MDA-MB-468 [2] and with MDA-MB-468 [5] was Active.
Turning to `O=C(c1ccc(-c2cn(C3CCCCC3)nn2)cc1O)c1[nH]c(Cl)c(Cl)c1-n1c(C(=O)c2ccc(-c3cn(C4CCCCC4)nn3)cc2O)cc(Cl)c1Cl`, the 50% inhibitory concentration (IC50) in assay [4] was found to be 1.4 µM; in assay [1], 3.8 µM. In addition, the outcome with MDA-MB-468 [2] and in the assay on MDA-MB-468 [3] was inactive.
The compound `O=C(c1ccccc1O)c1[nH]c(Cl)c(Cl)c1-n1c(C(=O)c2ccccc2O)cc(Cl)c1Cl` gave a 50% inhibitory concentration (IC50) in assay [1] of 16.4 µM.
Take `O=C(c1ccc(-c2cn(Cc3ccccc3)nn2)cc1O)c1[nH]c(Cl)c(Cl)c1-n1c(C(=O)c2ccc(-c3cn(Cc4ccccc4)nn3)cc2O)cc(Cl)c1Cl`: the IC50 was found to be 3.3 µM in assay [4] and 1.6 µM in assay [1]. Also, the outcome in the assay on MDA-MB-468 [2] and with MDA-MB-468 [3] was inactive.
Take `C=Cc1ccc(C(=O)c2[nH]c(Cl)c(Cl)c2-n2c(C(=O)c3ccc(C=C)cc3O)cc(Cl)c2Cl)c(O)c1`: the values for the IC50 in assay [4] and in assay [1] were 3.7 µM and 3.5 µM, respectively. Besides, the outcome in the assay with MDA-MB-468 [2] and in the assay with MDA-MB-468 [5] was Active.
Consider `CCOC(=O)CSc1ccc(C(=O)c2[nH]c(Cl)c(Cl)c2-n2c(C(=O)c3ccc(SCC(=O)OCC)cc3O)cc(Cl)c2Cl)c(O)c1`, for which the result in the assay with MDA-MB-468 [6] was inactive.
With `COc1ccccc1C(=O)c1[nH]c(Cl)c(Cl)c1-n1c(C(=O)c2ccc(Cl)cc2OC)cc(Cl)c1Cl`, the IC50 in assay [4] amounted to 8 µM; in assay [1], 9.5 µM. The result in the assay with MDA-MB-468 [2] and in the assay with MDA-MB-468 [3] was inactive.
In the case of `CC1(C)CCC(c2ccc(Cl)cc2)=C(CN2CCN(c3ccc(C(=O)NS(=O)(=O)c4ccc(N[C@H](CCN5CCOCC5)CSc5ccccc5)c(S(=O)(=O)C(F)(F)F)c4)cc3)CC2)C1`, the outcome in the assay on MDA-MB-468 [6] was inactive.
In assay [1], `O=C(O)CSc1ccc(C(=O)c2[nH]c(Cl)c(Cl)c2-n2c(C(=O)c3ccc(SCC(=O)O)cc3O)cc(Cl)c2Cl)c(O)c1` yielded a half-inhibitory concentration (IC50) above 100 µM. In addition, the result in the assay on MDA-MB-468 [2] and in the assay on MDA-MB-468 [3] was inactive.
Turning to `CC(C)(C)OC(=O)Cn1cc(-c2ccc(C(=O)c3[nH]c(Cl)c(Cl)c3-n3c(C(=O)c4ccc(-c5cn(CC(=O)OC(C)(C)C)nn5)cc4O)cc(Cl)c3Cl)c(O)c2)nn1`, the figures for the IC50 in assay [4] and in assay [1] were 5.1 µM and 8.1 µM, respectively. Further, the result with MDA-MB-468 [2] and in the assay on MDA-MB-468 [3] was inactive.
As to `O=C(c1ccccc1O)c1[nH]c(Cl)c(Cl)c1-n1c(C(=O)c2cc(Cl)ccc2O)cc(Cl)c1Cl`, the IC50 in assay [4] was 3.9 µM; in assay [1], 18.3 µM. The outcome with MDA-MB-468 [2] and in the assay on MDA-MB-468 [5] was inactive.
Take `C#Cc1ccc(C(=O)c2[nH]c(Cl)c(Cl)c2-n2c(C(=O)c3ccc(C#C)cc3O)cc(Cl)c2Cl)c(O)c1`: the outcome in the assay with MDA-MB-468 [2] and in the assay on MDA-MB-468 [5] was Active.
`CCOC(=O)Cn1cc(-c2ccc(C(=O)c3[nH]c(Cl)c(Cl)c3-n3c(C(=O)c4ccc(-c5cn(CC(=O)OCC)nn5)cc4O)cc(Cl)c3Cl)c(O)c2)nn1` showed a concentration for half-maximal inhibition (IC50) in assay [1] above 100 µM. For the same compound, the result with MDA-MB-468 [2] and in the assay with MDA-MB-468 [3] was inactive.
`O=C(c1ccccc1O)c1[nH]c(Cl)c(Cl)c1-n1c(C(=O)c2cc(F)ccc2O)cc(Cl)c1Cl`: the IC50 in assay [4] came to 8.9 µM; in assay [1], 13.3 µM. For the same compound, the result in the assay on MDA-MB-468 [2] and in the assay with MDA-MB-468 [3] was Active.
In the case of `O=C(c1ccc(OS(=O)(=O)C(F)(F)F)cc1O)c1[nH]c(Cl)c(Cl)c1-n1c(C(=O)c2ccccc2O)cc(Cl)c1Cl`, the IC50 in assay [4] was determined as 1 µM; in assay [1] it was 2.1 µM. In addition, the outcome in the assay with MDA-MB-468 [2] and in the assay with MDA-MB-468 [5] was Active.
As to `O=C(c1ccc(O)cc1O)c1[nH]c(Cl)c(Cl)c1-n1c(C(=O)c2ccc(O)cc2O)cc(Cl)c1Cl`, the IC50 in assay [4] was 39.5 µM; in assay [1] it was above 50 µM. The outcome in the assay on MDA-MB-468 [2] and in the assay with MDA-MB-468 [3] was inactive.
In assay [1], `CCOC(=O)Cn1cc(-c2cc(O)c(C(=O)c3[nH]c(Cl)c(Cl)c3-n3c(C(=O)c4cc(Cl)c(-c5cn(CC(=O)OCC)nn5)cc4O)cc(Cl)c3Cl)cc2Cl)nn1` had an IC50 above 100 µM. The outcome with MDA-MB-468 [2] and in the assay with MDA-MB-468 [3] was inactive.
As for `Cc1cc(O)c(C(=O)c2[nH]c(Cl)c(Cl)c2-n2c(C(=O)c3cc(Cl)c(C)cc3O)cc(Cl)c2Cl)cc1Cl`, the outcome in the assay with MDA-MB-468 [2] and in the assay on MDA-MB-468 [5] was Active.
With `O=C(O)Cn1cc(-c2ccc(C(=O)c3[nH]c(Cl)c(Cl)c3-n3c(C(=O)c4ccc(-c5cn(CC(=O)O)nn5)cc4O)cc(Cl)c3Cl)c(O)c2)nn1`, the IC50 in assay [1] was above 50 µM. In addition, the outcome in the assay on MDA-MB-468 [2] and in the assay on MDA-MB-468 [3] was inactive.
As for `CC(C)(C)OC(=O)Cn1cc(-c2cc(O)c(C(=O)c3[nH]c(Cl)c(Cl)c3-n3c(C(=O)c4cc(Cl)c(-c5cn(CC(=O)OC(C)(C)C)nn5)cc4O)cc(Cl)c3Cl)cc2Cl)nn1`, the results for the 50% inhibitory concentration (IC50) in assay [4] and in assay [1] were 1.6 µM and 14 µM, respectively.
`O=C(c1ccccc1O)c1[nH]c(Cl)c(Cl)c1-n1c(C(=O)c2ccc(Cl)cc2O)cc(Cl)c1Cl`: the results for the IC50 in assay [4] and in assay [1] were 6.5 µM and 9.2 µM, respectively. Besides, the result in the assay on MDA-MB-468 [2] and in the assay with MDA-MB-468 [3] was Active.
For `O=C(c1ccc(C(F)(F)F)cc1O)c1[nH]c(Cl)c(Cl)c1-n1c(C(=O)c2ccc(C(F)(F)F)cc2O)cc(Cl)c1Cl`, the IC50 in assay [4] amounted to 8.1 µM; in assay [1] it was 9.7 µM. In addition, the outcome in the assay with MDA-MB-468 [2] and in the assay on MDA-MB-468 [5] was Active.
In the case of `CCCCCCCCn1cc(-c2ccc(C(=O)c3[nH]c(Cl)c(Cl)c3-n3c(C(=O)c4ccc(-c5cn(CCCCCCC)nn5)cc4O)cc(Cl)c3Cl)c(O)c2)nn1`, the IC50 in assay [4] turned out to be 0.6 µM; in assay [1], 0.5 µM.
The corresponding values for `O=C(c1ccc(-c2cn(-c3ccccc3)nn2)cc1O)c1[nH]c(Cl)c(Cl)c1-n1c(C(=O)c2ccc(-c3cn(-c4ccccc4)nn3)cc2O)cc(Cl)c1Cl` are 1.5 µM and 0.8 µM.
Take `O=C(c1cc(Cl)c(O)cc1O)c1[nH]c(Cl)c(Cl)c1-n1c(C(=O)c2cc(Cl)c(O)cc2O)cc(Cl)c1Cl`: the IC50 is 10.7 µM in assay [4] and above 50 µM in assay [1]. Besides, the result in the assay with MDA-MB-468 [2] and in the assay on MDA-MB-468 [3] was inactive.
Regarding `O=C(c1ccc(P(=O)(O)O)cc1O)c1[nH]c(Cl)c(Cl)c1-n1c(C(=O)c2ccc(P(=O)(O)O)cc2O)cc(Cl)c1Cl`, the result with MDA-MB-468 [2] and in the assay on MDA-MB-468 [3] was inactive.
With `O=C(c1ccccc1O)c1[nH]c(Cl)c(Cl)c1-n1c(C(=O)c2c(O)cccc2F)cc(Cl)c1Cl`, the IC50 in assay [4] was found to be 13.1 µM; in assay [1], 43.7 µM. The result in the assay with MDA-MB-468 [2] and in the assay on MDA-MB-468 [3] was inactive.
For `O=C(c1ccccc1O)c1[nH]c(Cl)c(Cl)c1-n1c(C(=O)c2cccc(Cl)c2O)cc(Cl)c1Cl`, the concentration for half-maximal inhibition (IC50) in assay [4] is 4.1 µM; in assay [1], 10.1 µM.
In the case of `Cn1c(Cl)c(Cl)c(-n2c(C(=O)c3ccccc3O)cc(Cl)c2Cl)c1C(=O)c1ccccc1O`, the IC50 in assay [4] was above 100 µM; in assay [1] it was 7.9 µM.
